Test results taken from ChEMBL document CHEMBL3860086, “Antivirulence C-Mannosides as Antibiotic-Sparing, Oral Therapeutics for Urinary Tract Infections” (J Med Chem, 2016).
The source made the active and inactive calls. The calls are words filed in the database; no cut-off is given here.

Assays:
[1] = biological target: Type 1 fimbrin D-mannose specific adhesin (Escherichia coli K-12) (UniProt P08191); assay: Binding affinity to Escherichia coli UTI89 FimH lectin domain at 100 uM after 30 mins by SYPRO Orange-staining-based differential scanning fluorimetry
Type 1 fimbrin D-mannose specific adhesin (Escherichia coli K-12), sequence (P08191 whole entry, the tested form may be a part): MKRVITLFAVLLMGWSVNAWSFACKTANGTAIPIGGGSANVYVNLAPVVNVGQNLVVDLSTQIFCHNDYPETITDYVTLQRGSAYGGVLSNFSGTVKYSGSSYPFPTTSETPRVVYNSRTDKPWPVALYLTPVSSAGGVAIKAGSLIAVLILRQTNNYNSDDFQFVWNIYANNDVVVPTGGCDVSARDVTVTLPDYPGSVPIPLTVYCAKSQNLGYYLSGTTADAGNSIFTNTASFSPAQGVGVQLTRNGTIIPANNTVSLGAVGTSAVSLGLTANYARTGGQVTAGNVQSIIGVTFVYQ
Outline: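 Thermal shift (DSF) binding with FimH lectin domain (FimHL) at 10 μM, with or without 100 μM mannoside; otherwise run per an earlier described method.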

[2] = biological target: Type 1 fimbrin D-mannose specific adhesin (Escherichia coli K-12) (UniProt P08191); assay: Inhibition of Escherichia coli UTI89 FimH assessed as decrease in hemagglutination of guinea pig red blood cells after 4 to 18 hrs
Outline: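 Hemagglutination inhibition with clinical UPEC strain UTI89 and guinea pig red blood cells, run per an earlier described protocol.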

Escherichia coli [3] = assay: (§1) Antibacterial activity against Escherichia coli UTI89 with kanamycin cassette inserted in chromosome in C3H/HeN mouse acute cystitis model assessed as decrease in bacterial burden in urinary bladder at 25 mg/kg, po administered 30 mins prior to infection measured at 6 hrs post infection relative to control; assay type: functional
Outline: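 Female C3H/HeN mice (6–8 weeks) get 25 mg/kg mannoside by mouth in 10% cyclodextrin 30 min before infection. Infection is transurethral: 50 μL of 1–2 × 10^7 UTI89KAN under isoflurane. The inoculum is grown type 1-inducing (2 × 24 h static LB, 37 °C), washed and resuspended in PBS. At 6 h, bladders are homogenized, serially diluted and plated on LB with 50 μg/mL kanamycin for CFU.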

[4] = Ratio of drug level in C3H/HeN mouse urine to EC90 for Escherichia coli UTI89 FimH-mediated hemagglutination of guinea pig red blood cells
Escherichia coli [5] = assay: as §1, with “mouse chronic” for “mouse acute”, “administered 14 days post” for “administered 30 mins prior to”, “at 12” for “at 6”, “post dose” for “post infection”; assay type: functional
Outline: (§2)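 Female C3H/HeN mice (6–8 weeks) are infected transurethrally under isoflurane with 1–2 × 10^8 UTI89KAN (type 1-induced, PBS-washed) in 50 μL. Urine titers at day 12 select chronic infection (≥10^5). At 2 weeks, mice get oral gavage of 100 μL mannoside in 10% cyclodextrin. At set times, bladders are homogenized, serially diluted and plated on kanamycin LB for CFU.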

[6] = Clearance in Sprague-Dawley rat at 3 mg/kg, iv after 5 mins to 24 hrs by LC-MS/MS analysis; assay type: ADME, organism-based; settings: in vivo
Outline: (§3)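 Rat plasma PK: mannoside concentrations in plasma followed after either a 10 mg/kg oral dose or a 3 mg/kg intravenous dose.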

[7] = Ratio of drug level in C3H/HeN mouse urine to IC50 for Escherichia coli UTI89 FimH-mediated biofilm formation
[8] = Drug uptake in C3H/HeN mouse urine at 50 mg/kg, po administered through gavage after 8 hrs by LC-MS/MS analysis; assay type: ADME, organism-based; settings: read-out: Drug uptake
Outline: (§4)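 Mouse urine PK: C3H/HeN mice given 100 μL of 10 mg/mL mannoside in 10% cyclodextrin (50 mg/kg) by oral gavage. Urine sampled at several time points over 8 h and mannoside quantified by HPLC and mass spectrometry.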

[9] = Half life in simulated gut fluid (unknown origin); assay type: ADME
Outline: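 Stability is measured in simulated gut fluid at pH 1.2.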

[10] = Volume of distribution at steady state in Sprague-Dawley rat at 3 mg/kg, iv after 5 mins to 24 hrs by LC-MS/MS analysis; assay type: ADME, organism-based; settings: in vivo; outline: as §3
[11] = Half life in liver microsomes (unknown origin); assay type: ADME
[12] = Oral bioavailability in Sprague-Dawley rat at 10 mg/kg after 15 mins to 24 hrs by LC-MS/MS analysis; assay type: ADME, organism-based; settings: in vivo; outline: as §3
Escherichia coli [13] = assay: as §1, with “chronic” for “acute”, “50” for “25”, “14 days post” for “30 mins prior to”, “dose (reference value: 10^7 CFU)” for “infection relative to control”; assay type: functional; outline: as §2
[14] = Drug uptake in C3H/HeN mouse urine at 50 mg/kg, po administered through gavage after 1 hr by LC-MS/MS analysis; assay type: ADME, organism-based; settings: in vivo; outline: as §4
Escherichia coli [15] = assay: as §1, with “chronic” for “acute”, “50” for “25”, “14 days post” for “30 mins prior to”, “2” for “6”, “dose (reference value: 10^7 CFU)” for “infection relative to control”; assay type: functional; outline: as §2
Escherichia coli [16] = assay: as §1, with “chronic” for “acute”, “50” for “25”, “14 days post” for “30 mins prior to”, “12” for “6”, “dose (reference value: 10^7 CFU)” for “infection relative to control”; assay type: functional; outline: as §2

Row | Tm [1] [°C] | EC90 [2] [µM] | SMILES | further results
1 | 66.4 | 24 | CNC(=O)c1cccc(-c2ccc([C@H](O)[C@H]3O[C@H](CO)[C@@H](O)[C@H](O)[C@@H]3O)c(C)c2)c1 | 
2 | 73.2 | 0.5 | CNC(=O)c1cccc(-c2ccc(O[C@H]3O[C@H](CO)[C@@H](O)[C@H](O)[C@@H]3O)cc2)c1 | 
3 |  | 1 | CNC(=O)c1cccc(-c2ccc(C[C@H]3O[C@H](CO)[C@@H](O)[C@H](O)[C@@H]3O)cc2)c1 | 
4 | 74.6 | 0.125 | Cc1cc(-c2cccc3cnccc23)ccc1[C@@H](O)[C@H]1O[C@H](CO)[C@@H](O)[C@H](O)[C@@H]1O | 
5 |  | 4 | COC(=O)c1cccc(-c2ccc(S[C@H]3O[C@H](CO)[C@@H](O)[C@H](O)[C@@H]3O)cc2)c1 | 
6 |  |  | CNC(=O)c1cccc(-c2ccc(O[C@H]3O[C@H](COC(C)=O)[C@@H](OC(C)=O)[C@H](OC(C)=O)[C@@H]3OC(C)=O)c(C)c2)c1 | Activity (Escherichia coli [3]): Active; Activity (Escherichia coli [5]): Active; Ratio [7]: > 10; concentration at 8 h [8]: 20 µM
7 |  | 32 | OC[C@H]1O[C@H](n2cc(-c3ccccc3)nn2)[C@@H](O)[C@@H](O)[C@@H]1O | 
8 |  | 2 | CNC(=O)c1cccc(-c2ccc(C[C@H]3O[C@H](CO)[C@@H](O)[C@H](O)[C@@H]3O)c(C)c2)c1 | 
9 |  |  | CNC(=O)c1cccc(-c2ccc(O[C@H]3O[C@H](COP(=O)(O)O)[C@@H](O)[C@H](O)[C@@H]3O)c(C)c2)c1 | Activity (Escherichia coli [3]): Active
10 | 67.2 | 24 | CNC(=O)c1cccc(-c2ccc([C@H](O)[C@H]3O[C@H](CO)[C@@H](O)[C@H](O)[C@@H]3O)cc2)c1 | 
11 | 75 | 0.032 | Cc1cc(-c2ccc3c(c2)C(=O)NCC3)ccc1O[C@H]1O[C@H](CO)[C@@H](O)[C@H](O)[C@@H]1O | 
12 | 75 | 0.062 | Cc1cc(-c2cccc3cnccc23)ccc1O[C@H]1O[C@H](CO)[C@@H](O)[C@H](O)[C@@H]1O | 
13 |  | 16 | O=C(NC[C@H]1O[C@H](CO)[C@@H](O)[C@H](O)[C@@H]1O)c1ccc(Br)cc1 | 
14 | 75.1 | 0.02 | Cc1cc(-c2ccc3ccnc(N)c3c2)ccc1O[C@H]1O[C@H](CO)[C@@H](O)[C@H](O)[C@@H]1O | 
15 |  | 16 | COC(=O)c1cccc(-c2ccc(NC(=O)[C@H]3O[C@H](CO)[C@@H](O)[C@H](O)[C@@H]3O)cc2)c1 | 
16 |  | 4 | COC(=O)c1cccc(-c2ccc(N[C@H]3O[C@H](CO)[C@@H](O)[C@H](O)[C@@H]3O)cc2)c1 | 
17 | 74.5 | 0.062 | CNC(=O)c1cccc(-c2ccc(O[C@H]3O[C@H](CO)[C@@H](O)[C@H](O)[C@@H]3O)c(C)c2)c1 | Drug uptake [14]: Active; clearance [6]: 98.4 mL/min/kg; Ratio [7]: > 10; concentration at 8 h [8]: 1 µM
18 | 72.8 | 0.25 | CNC(=O)c1cccc(-c2ccc([C@@H](O)[C@H]3O[C@H](CO)[C@@H](O)[C@H](O)[C@@H]3O)cc2)c1 | 

Row | SMILES | Tm [1] [°C] | EC90 [2] [µM] | further results
19 | Cc1cc(-c2ccc3cc[nH]c(=O)c3c2)ccc1[C@@H](O)[C@H]1O[C@H](CO)[C@@H](O)[C@H](O)[C@@H]1O | 77.5 | 0.008 | fold change (FC) (Escherichia coli [3]): 2
20 | CNC(=O)c1cccc(-c2ccc([C@@H](O)[C@H]3O[C@H](CO)[C@@H](O)[C@H](O)[C@@H]3O)c(C)c2)c1 | 75.4 | 0.031 | Ratio [4]: 1600; fold change (FC) (Escherichia coli [5]): 3; clearance [6]: 34.9 mL/min/kg; Ratio [7]: > 10; concentration at 8 h [8]: 50 µM
21 | Cc1cc(-c2ccc3ccnc(N)c3c2)ccc1[C@@H](O)[C@H]1O[C@H](CO)[C@@H](O)[C@H](O)[C@@H]1O | 77.7 | 0.006 | Activity (Escherichia coli [3]): Active
22 | Cc1cc(-c2ccc3cc[nH]c(=O)c3c2)ccc1O[C@H]1O[C@H](CO)[C@@H](O)[C@H](O)[C@@H]1O | 75.4 | 0.031 | half-life [9]: > 2 h; fold change (FC) (Escherichia coli [3]): 2; Vdss [10]: 6.7 L; half-life [11]: > 2 h; clearance [6]: 408 mL/min/kg; F [12]: 7%
23 | CNC(=O)c1cc(C(=O)NC)cc(-c2ccc(O[C@H]3O[C@H](CO)[C@@H](O)[C@H](O)[C@@H]3O)c(C)c2)c1 |  | 0.016 | half-life [9]: > 2 h; Activity (Escherichia coli [5]): Active; Activity (Escherichia coli [13]): 10000 CFU; Drug uptake [14]: Active; Activity (Escherichia coli [15]): 100000 CFU; half-life [11]: > 2 h; Ratio [7]: > 10; Activity (Escherichia coli [16]): 100000 CFU
24 | Cc1cc(-c2ccc3c(c2)C(=O)NCC3)ccc1[C@@H](O)[C@H]1O[C@H](CO)[C@@H](O)[C@H](O)[C@@H]1O | 76.5 | 0.006 | Activity (Escherichia coli [3]): Active
